Columns and labels:
L1210 [1] = test: Fraction of the cell population of cultured lymphoid leukemia L1210 cells in mitosis after 24 hr; at the concentration of 0.3 uM; type: functional, Mus musculus
P388 [2] = test: antitumor activity against lymphocyte leukemia P388 in mice as percentage of increase in life span for 1 day schedule; type: functional, Mus musculus
Outline: (§1)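 Mice bearing lymphocytic leukemia P388 were treated. The value is the percent increase in life span at the highest nontoxic dose tested.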

L1210 [3] = test: inhibition of proliferation of cultured lymphoid leukemia L1210 cells during 48 hr.; type: functional; details: Mus musculus, L1210, 48 h, read-out: ID50
Outline: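 Cultured L1210 cells were exposed to agent for 48 h. The value is the concentration that holds proliferation to 50% of untreated control.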

L1210 [4] = test: Fraction of the cell population of cultured lymphoid leukemia L1210 cells in mitosis after 12 hr; type: functional, Mus musculus
P388 [5] = test: antitumor activity against lymphocyte leukemia P388 in mice as percentage of increase in life span for 30th day survivor, 1-5 days schedule.; type: functional, Mus musculus
P388 [6] = test: antitumor activity against lymphocyte leukemia P388 in mice as percentage of increase in life span for 1-5 days schedule (values in the parenthesen indicates dose); type: functional, Mus musculus; outline: as §1
L1210 [7] = test: Antitumor activity against lymphoid leukemia L1210 in mice for 1-9 days schedule; type: functional, Mus musculus
Outline: (§2)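 Mice bearing L1210 leukemia; the read-out is the percent increase in life span, reported at the highest nontoxic dose tested. Toxic doses are flagged separately.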

L1210 [8] = test: Antitumor activity against lymphoid leukemia L1210 in mice for 1 day schedule; type: functional, Mus musculus; outline: as §2
KB = test: Inhibition of colony formation of KB human epidermoid carcinoma cells.; type: functional; details: read-out: ED50 (the source's name)
L1210 [9] = test: Fraction of the cell population of cultured lymphoid leukemia L1210 cells in mitosis after 12 hr; at the concentration of 0.3 uM; type: functional, Mus musculus
L1210 [10] = test: Fraction of the cell population of cultured lymphoid leukemia L1210 cells in mitosis after 12 hr; at the concentration of 0.01 uM; type: functional, Mus musculus
L1210 [11] = test: Fraction of the cell population of cultured lymphoid leukemia L1210 cells in mitosis after 12 hr; at the concentration of 0.03 uM; type: functional, Mus musculus
L1210 [12] = test: Fraction of the cell population of cultured lymphoid leukemia L1210 cells in mitosis after 24 hr; type: functional, Mus musculus
HEp-2 (Homo sapiens) = test: Inhibition of colony formation of human epidermoid carcinoma no. 2 (HEp-2) cells.; details: read-out: ED50 (the source's name)
L1210 [13] = test: Fraction of the cell population of cultured lymphoid leukemia L1210 cells in mitosis after 12 hr; at the concentration of 0.1 uM; type: functional, Mus musculus
P388 [14] = test: antitumor activity against lymphocyte leukemia P388 in mice as percentage of increase in life span for 1-9 days schedule; type: functional, Mus musculus; outline: as §1
P388 [15] = test: antitumor activity against lymphocyte leukemia P388 in mice as percentage of increase in life span for 1-9 days schedule. (values in the parenthesen indicates dose); type: functional, Mus musculus; outline: as §1
L1210 [16] = test: Fraction of the cell population of cultured lymphoid leukemia L1210 cells in mitosis after 12 hr at the concentration of 0.03 uM; type: functional, Mus musculus
L1210 [17] = test: Fraction of the cell population of cultured lymphoid leukemia L1210 cells in mitosis after 24 hr at the concentration of 0.3 uM; type: functional, Mus musculus

Row | Compound | ILS (P388 [2]) [%] | IC50 (L1210 [3]) [nM] | ILS (L1210 [8]) [%] | EC50 (KB) [nM] | also measured
1 | CCOC(=O)Nc1cc2ncc(-c3ccccc3)nc2c(N)n1 | 0 | > 300 | – | – | Mitotic index (L1210 [1]): 0.02
2 | CCOC(=O)Nc1cc2c(c(N)n1)N=C(c1ccc3ccccc3c1)CN2 | – | 6 | – | – | Mitotic index (L1210 [4]): 0.6; ILS (P388 [5]): 66%; ILS (mg/kg) (P388 [6]): 53%
3 | CCOC(=O)Nc1cc(N(C)CC(O)c2ccccc2)c(N)c(N)n1 (centres undefined) | 0 | > 300 | – | – | –
4 | CCOC(=O)Nc1cc(N)c2c(n1)NCC(CN(C)c1ccc(C(=O)OC)cc1)=N2 | – | – | 0 | 24000 | ILS (L1210 [7]): 0%
5 | COC(=O)c1ccc(N(C)CC2=Nc3c(N)nc(N)nc3NC2)cc1 | – | – | – | 21000 | –
6 | CCOC(=O)Nc1cc2c(c(N)n1)N=C(c1ccc(-c3ccccc3)cc1)CN2 | 36 | 6.1 | – | – | Mitotic index (L1210 [9]): 0.42; Mitotic index (L1210 [10]): 0.65
7 | CCOC(=O)Nc1cc2ncc(-c3ccc(C(F)(F)F)cc3)nc2c(N)n1 | – | > 300 | – | – | –
8 | CCOC(=O)Nc1cc2c(c(N)n1)N=C(CN(C)c1ccccc1)CN2 | 114 | 8.4 | – | – | Mitotic index (L1210 [11]): 0.77; Mitotic index (L1210 [12]): 0.8
9 | CCOC(=O)Nc1cc2c(c(N)n1)N=C(CCc1ccccc1)CN2 | 29 | 13 | – | – | Mitotic index (L1210 [1]): 0.33
10 | COC(=O)c1ccc(N(C)CC2=Nc3c(cc(N)nc3Cl)NC2)cc1 | – | – | – | > 100000 | –
11 | CCOC(=O)Nc1cc2ncc(CNc3ccc(C(=O)OCC)cc3)nc2c(N)n1 | – | – | – | – | EC50 (HEp-2 (Homo sapiens)): 42000 nM
12 | CCOC(=O)Nc1cc2ncc(C(=O)N(C)c3ccccc3)nc2c(N)n1 | – | – | 0 | > 100000 | –
13 | CCOC(=O)c1ccc(NCC2=Nc3c(N)nc(N)nc3NC2)cc1 | – | – | 8 | 10000 | ILS (L1210 [7]): 0%
14 | CCOC(=O)Nc1cc(N)c2nc(CN(C)c3ccc(C(=O)OC)cc3)cnc2n1 | – | – | 0 | 240000 | ILS (L1210 [7]): 0%
15 | CN(Cc1cnc2cc(N)nc(N)c2n1)c1ccccc1 | – | – | 0 | > 100000 | ILS (L1210 [7]): 0%
16 | CCOC(=O)c1ccc(NCc2cnc3nc(N)nc(N)c3n2)cc1 | – | – | 0 | 17000 | ILS (L1210 [7]): 0%

Row | Compound | ILS (P388 [2]) [%] | IC50 (L1210 [3]) [nM] | ILS (L1210 [8]) [%] | EC50 (KB) [nM] | also measured
17 | COC(=O)c1ccc(N(C)Cc2cnc3nc(N)nc(N)c3n2)cc1 | – | – | 3 | 19000 | ILS (L1210 [7]): 2%
18 | CCOC(=O)Nc1cc2c(c(O)n1)N=C(CN(C)c1ccc(C(=O)OC)cc1)CN2 | – | – | 2 | 8000 | –
19 | CN(CC1=Nc2c(cc(N)nc2N)NC1)c1ccccc1 | – | 5.8 | – | – | Mitotic index (L1210 [13]): 0.44; Mitotic index (L1210 [9]): 0.61; ILS (P388 [14]): 30%
20 | CCOC(=O)Nc1cc2c(c(NC(=O)OCC)n1)N=C(CN(C)c1ccccc1)CN2 | – | – | 46 | – | ILS (L1210 [7]): 14%; EC50 (HEp-2 (Homo sapiens)): 1200 nM
21 | CCOC(=O)Nc1cc2c(c(NC(=O)OCC)n1)N=C(C)CN2 | – | – | 0 | 91000 | –
22 | CCOC(=O)Nc1cc2ncc(CN(C)c3ccc(C(=O)OC)cc3)nc2c(N)n1 | – | – | – | – | EC50 (HEp-2 (Homo sapiens)): 19000 nM
23 | CCOC(=O)Nc1cc2c(c(N)n1)NC(CN(C)c1ccccc1)CN2 (centres undefined) | – | – | 10 | 600 | –
24 | CCOC(=O)Nc1cc2ncc(CN(C)c3ccccc3)nc2c(N)n1 | – | – | – | 670 | –
25 | CN(CC1=Nc2c(cc(N)nc2S)NC1)c1ccc(C(=O)O)cc1 | – | – | – | 29000 | –
26 | CCOC(=O)Nc1cc2c(c(N)n1)N=C(c1ccc(C(F)(F)F)cc1)CN2 | 0 | 150 | – | – | Mitotic index (L1210 [1]): 0.01; ILS (mg/kg) (P388 [15]): 17%
27 | CCOC(=O)Nc1ccc(/N=C/c2ccccc2)cn1 | 0 | > 300 | – | – | –
28 | CCOC(=O)Nc1cc2c(c(N)n1)N=C(c1ccccc1)CN2C | 12 | 160 | – | – | Mitotic index (L1210 [9]): 0.68
29 | CCOC(=O)Nc1ccc(/N=C(/C=C(/O)OCC)c2ccccc2)c(N)n1 | – | > 300 | – | – | Mitotic index (L1210 [1]): 0.03
30 | CCOC(=O)Nc1cc2c(c(N)n1)N=C(c1ccccc1)C(C)N2 (centres undefined) | 54 | 0.51 | – | – | ILS (mg/kg) (P388 [6]): 75%
31 | CCOC(=O)Nc1cc2c(c(N)n1)N=C(c1ccccc1)CN2 | 55 | 4.7 | – | – | Mitotic index (L1210 [16]): 0.65; Mitotic index (L1210 [17]): 0.54; ILS (mg/kg) (P388 [15]): 51%

From ChEMBL document CHEMBL1122315, “1,2-Dihydropyrido[3,4-b]pyrazines: structure-activity relationships” (1983)
